The full list was thinned out, with hits kept by preference.
INS promoter act: activators of insulin promoter-driven GFP, primary screen, imaging, TRM-6 cells, eGFP reporter, cell count; plate-scaled: unstimulated 0, stimulated control 100; activation, % at 2 µM; actives 0.81% (n = 130,000); AID 1296, 2008;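 active = activation at 2 µM above a set limit, confirmed on inspection of the cell images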;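 note: share of cells whose green reporter signal exceeds an intensity cutoff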
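System – human fetal islet-derived TRM-6 cells with tamoxifen-inducible insulin promoter–eGFP reporter · Amount – 1,000 cells per well · Schedule – overnight tamoxifen, then two-day compound incubation at 37 °C · Detection – high-content imaging of fixed cells with Hoechst nuclear stain · Read-out – percent cells above green-intensity threshold, converted to percent activation versus plate controls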
Numbers without * were called inactive.

SMILES	INS promoter act
C=CCNC(=O)c1ccccc1NC(=O)C1COc2ccccc2O1 (configuration not stated)	471*
CC1(C(=O)NCCN2CCOCC2)C=CC2(CCCCC2)N1C(=O)c1ccccc1 (configuration not stated)	10
CC1CCCC(C)N1C(=O)c1cc2ncc(CCCl)cn2n1 (configuration not stated)	0
CCCCNC(=S)N1CCn2cccc2C1c1ccccc1 (configuration not stated)	0
O=C(NC(NC(=S)Nc1ccccc1C(=O)O)C(Cl)(Cl)Cl)c1cccc([N+](=O)[O-])c1 (configuration not stated)	3
CCC(C)NS(=O)(=O)c1ccc(OCC(=O)NCc2cccnc2)cc1 (configuration not stated)	-6
Cc1cc(C)c(Cc2c(C)nc3c(C(=O)NCc4ccco4)cnn3c2C)c(C)c1	-3
COc1cc([N+](=O)[O-])cc(CN2CCCCC2)c1O	9
CN(CCOc1ccccc1)CC(=O)Nc1cc([N+](=O)[O-])ccc1Cl	9
N#CC1=C(N)Oc2n[nH]c(-c3cccs3)c2C1C1CCCCC1 (configuration not stated)	110*
COc1ccc(COc2ccc(C3C(S(=O)(=O)c4ccccc4)CON3C)cc2OC)cc1 (configuration not stated)	0
CCCn1c2c(c(O)c(C(=O)Nc3nc4ccccc4s3)c1=O)CCCC2	5
Cc1ccc(S(=O)(=O)N(C)C)cc1NC(=O)c1cncc(Br)c1	-3
CO/N=C/C(C#N)=C/c1cc(C(=O)c2ccccc2)cn1C	-9
O=C1c2ccccc2C(=O)N1CC(O)CN1CCOCC1 (configuration not stated)	533*
CNC(=O)[C@@H]1C[C@H]1[C@@H](NC(=O)OCc1ccccc1)c1ccccc1	255*
c1ccc2c(c1)CCN(Cc1nnnn1Cc1ccc3c(c1)OCO3)C2	-7
Cc1cccc(-n2c(CNC(=O)c3ccccc3)nnc2SCC(=O)Nc2nccs2)c1	0
CSc1nsc(SC)c1C(=O)Nc1ccc(C)cc1	5
CCOc1ccc(N(CC(=O)Nc2ccccc2C(=O)NCc2ccco2)S(C)(=O)=O)cc1	-3
COc1ccc(CCNC(=O)CSc2nc3cc(Cl)ccc3o2)cc1OC	9
Cc1cc(C)n(-c2cc(N3CCN(S(=O)(=O)c4ccc(Cl)cc4)CC3)ccc2[N+](=O)[O-])n1	3
COc1ccc(C2Nc3ccccc3C(=O)N2c2ccc(C)cc2)cc1Cn1nc(C)c([N+](=O)[O-])c1C (configuration not stated)	129*
Cc1cccn2c(=O)c3cc(C(=O)NCCCN4CCCC4=O)n(C)c3nc12	0
N/C(COc1ccccc1)=N\NC(=O)c1cccnc1Oc1ccccc1	-8
SMILES	INS promoter act
Cc1ccc(-n2c(-c3cccc(C)c3)n[nH]c2=S)cc1	-7
O=C(COc1ccc([N+](=O)[O-])cc1)Nc1ccncc1	-6
COCCCN(C(=O)Nc1cccc(Cl)c1)C(C)c1ccccn1 (configuration not stated)	642*
Cc1nnc(SCC(=O)NCc2ccco2)n1Cc1ccccc1	7
CCOC(=O)c1ccc(Oc2c(C)oc3cc(OS(C)(=O)=O)ccc3c2=O)cc1	-7
C=CCn1c(SCC(=O)N2CCc3ccccc3C2)nc2sc(C)c(C)c2c1=O	-3
COc1ccc(CCn2c(C)nc3c(c(=O)c4ccccc4n3C)c2=O)cc1	-3
C=CCNC(=O)/C(C#N)=C/c1cn(-c2ccccc2)nc1-c1cccs1	7
COc1ccc(OC)c(C2C3CN(C(C)C)CC=C3C(C#N)=C(N)C2(C#N)C#N)c1 (configuration not stated)	479*
CN(C)CCCn1c(NCc2ccc3c(c2)OCO3)nc2ccccc21	-7
COc1ccccc1/C=C1\S/C(=N/NC(=O)c2cccc(Br)c2)NC1=O	-8
CC(C)CNc1cc(Cl)c(S(=O)(=O)NCC(C)C)cc1C(=O)O	0
Cc1ccc(S(=O)(=O)Nc2ccc(N3CCOCC3)cc2)cc1	81*
O=C(C1CCN(S(=O)(=O)N2CCOCC2)CC1)N1CCN(c2ccccc2)CC1	-8
CNC(=S)/N=C/NOCc1c(Cl)cccc1Cl	4
Cc1cc(C)cc(OCC(=O)Nc2ccc3c(c2)C(=O)c2ccccc2C3=O)c1	7
Cc1ccc(N=Nc2ccc(O)c3ncccc23)cc1C	279*
CC#C[C@]1(O)CC[C@H]2[C@@H]3CCC4=CC(=O)CCC4=C3[C@@H](c3ccc(N(C)C)cc3)C[C@@]21C	5
O=C(COc1ccc(Cl)cc1Cl)NNC(=S)NCc1ccco1	167
CC(=O)C1=C(O)C(=O)N(CCCn2ccnc2)C1c1ccc(Br)cc1 (configuration not stated)	347*
COC(=O)c1ccccc1S(=O)(=O)N1Cc2cc([N+](=O)[O-])ccc2Oc2ccccc21	0
O=C(NN=C1C2CC3CC(C2)CC1C3)c1cccc(S(=O)(=O)N2CCOCC2)c1	-4
O=C(c1cccc(-c2ccc(O)cc2)c1)N1CCN(c2ccc(F)cc2)CC1	-68
CC(=O)c1ccc2cccc3c2c1N=CN3C	130*
CCc1ccc(NC(=O)CSc2ccccn2)cc1	105
SMILES	INS promoter act
COC(=O)c1ccc(NC(=O)C2CC(=O)N(c3ccc(C)cc3)C2)cc1 (configuration not stated)	338
COc1ccc(Cl)cc1NC(=S)N(CCN1CCOCC1)C1CCN(C(C)=O)CC1	-7
O=[N+]([O-])c1ccc(NCCNCCOc2nonc2-c2ccccc2)c([N+](=O)[O-])c1	6
Cc1ccccc1NC(=O)CCC(=O)OCC(=O)c1ccc(-c2ccccc2)cc1	9
COc1ccc(NC(=O)c2ccc3c(c2)NC(=O)CO3)cc1OC	0
Cc1cccc(CSCCNC(=O)c2ccc(CN3CCOCC3)cc2)c1	-71
O=C(c1ccc(S(=O)(=O)c2cccc(Cl)c2)c([N+](=O)[O-])c1)N1CCN(Cc2ccccc2)CC1	-3
CCN(CC)c1ccc(NC(=O)Nc2ccc(C(C)=O)cc2)cc1	2
COc1ccccc1N(C(=O)c1ccncc1)c1nc(-c2ccc([N+](=O)[O-])cc2)cs1	5
CCN(CC)c1ccc(C=C2C(=O)OC(c3ccccc3)OC2=O)cc1 (configuration not stated)	312*
C=CCc1cc(/C=N/NC(=O)CSc2nnc(CCCc3ccc(OC)cc3)o2)cc(OC)c1O	4
COc1ccc(CCNC(=O)C2CCN(S(=O)(=O)c3c(C)noc3C)CC2)cc1OC	-66
COc1ccc(Cl)cc1NC(=O)c1ccco1	-6
Cc1cccnc1CCNC(=O)CC1C(=O)NCCN1CC1CCCCC1 (configuration not stated)	4
COc1cc(OC)c(CNC2CCCCCC2)cc1Br	0
Nc1c(-c2cccc([N+](=O)[O-])c2)nc2ccccn12	-69
COc1ccc(OC)c(CNC(=O)C2CCN(S(C)(=O)=O)CC2)c1	146
Cc1c(C(=O)OCC(=O)NCc2ccc3c(c2)OCO3)cccc1[N+](=O)[O-]	-7
COc1ccc2[nH]c(=O)c(CN(C(=O)c3cccnc3)c3ccccc3OC)cc2c1	8
Cc1cccc(-n2c(CCc3ccccc3)nnc2SCC(=O)c2ccccc2)c1	213
Cc1cc(C(=O)COC(=O)CCc2nc3ccccc3s2)c(C)n1C	78*
CO[C@@H]1O[C@@H]2COC(c3ccccc3)O[C@@H]2[C@@H](OC)[C@@H]1O (some centres not stated)	0
O=C(Nc1ccccc1)c1ccc[nH]1	-8
O=C1CCC([N+](=O)[O-])C(c2ccccc2Cl)N1 (configuration not stated)	79*
CC1CCN(CC(O)COC2CC(C)CCC2C(C)C)CC1 (configuration not stated)	543*
